These results are taken from ChEMBL document CHEMBL4680083, “Identification of Tricyclic Agonists of Sphingosine-1-phosphate Receptor 1 (S1P) Employing Ligand-Based Drug Design” (J Med Chem, 2016).

What is called EC50 is the concentration needed to bring the measured effect to its halfway point.

Data set [1] concerns Rattus norvegicus. The experiment in a line: Reduction in circulating lymphocytes count in Lewis rat blood at 1 mg/kg, po measured at 24 hrs by hematology analyzer based analysis. Details: scale not given: the % may be the effect or the level left. It counts as functional. The essentials:
(§1)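 Lewis rats were given an oral dose as a solution or suspension in PEG300, with controls receiving vehicle only. Blood was taken by retro-orbital bleeding under isoflurane at 4 and 24 h. Lymphocytes were counted on a hematology analyzer. Reduction is relative to the vehicle group, averaged over the animals in each group (n = 3−4).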

Data set [2] can be described thus: Plasma concentration in Lewis rat at 1 mg/kg, po measured at 24 hrs. Type of data set: ADME, organism-based. The settings on record: Lewis, plasma. The essentials:
(§2)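 Lewis rats received a single oral 1.0 mg/kg dose as solution or suspension in PEG300. Blood was drawn retro-orbitally under isoflurane at 4 h and 24 h, within the blood lymphocyte reduction study. n = 3−4 per group, group mean reported.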

Data set [3] can be described thus: Selectivity index, ratio of EC50 for agonist activity at human S1P3 expressed in CHO cell membranes to EC50 for agonist activity at human S1P1 expressed in CHO cell membranes. It counts as cell-based.
A short description of data set [4]: Plasma concentration in Lewis rat at 1 mg/kg, po measured at 4 hr. Type of data set: ADME, organism-based. Conditions: Lewis, plasma. Summed up:
as §2

The nature of data set [5]: Ratio of plasma concentration in Lewis rat at 1 mg/kg, po measured at 4 hrs to plasma concentration in Lewis rat at 1 mg/kg, po measured at 24 hrs. It counts as ADME, organism-based. Conditions: in vivo.
Data set [6] deals with Sphingosine 1-phosphate receptor 1 (Homo sapiens, UniProt P21453). The experiment in a line: Agonist activity at human S1P1 expressed in CHO cell membranes assessed as stimulation of [35S]-GTPgamma-S binding measured after 45 mins by liquid scintillation counting method. On the set-up: species or system Cell membrane. The essentials: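 S1P1/CHO cell membranes at 3 μg protein/well with 3-fold compound dilutions. [35S]GTPγS 0.2 nM final, 45 min at room temperature. Filter-plate capture, water washes, scintillation counting. EC50 taken at 50% of each compound's own Ymax.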
Sphingosine 1-phosphate receptor 1, sequence (P21453 whole entry): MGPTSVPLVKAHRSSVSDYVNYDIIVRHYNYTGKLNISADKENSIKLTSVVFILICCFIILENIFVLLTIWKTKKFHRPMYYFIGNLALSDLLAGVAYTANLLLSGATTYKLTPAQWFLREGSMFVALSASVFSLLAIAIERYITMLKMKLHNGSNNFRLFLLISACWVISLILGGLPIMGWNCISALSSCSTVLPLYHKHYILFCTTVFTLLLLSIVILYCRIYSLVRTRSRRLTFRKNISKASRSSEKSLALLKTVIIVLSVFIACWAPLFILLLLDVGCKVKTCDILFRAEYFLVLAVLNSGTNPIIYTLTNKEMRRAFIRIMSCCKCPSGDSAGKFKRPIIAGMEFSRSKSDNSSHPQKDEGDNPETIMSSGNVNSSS
A general note: GTPγS resists hydrolysis and so accumulates on activated G proteins.

Data set [7] deals with Rattus norvegicus. Kind of data set: Reduction in circulating lymphocytes count in Lewis rat blood at 1 mg/kg, po measured at 4 hrs by hematology analyzer based analysis. Details: scale not given: the % may be the effect or the level left. Type of data set: functional. The essentials: as §1
Data set [8] addresses Sphingosine 1-phosphate receptor 3 (Homo sapiens, UniProt Q99500). The experiment in a line: Agonist activity at human S1P3 expressed in CHO cell membranes assessed as stimulation of [35S]-GTPgamma-S binding measured after 45 mins by liquid scintillation counting method. On the set-up: species or system Cell membrane.

The structures appear in SMILES notation.

Sphingosine 1-phosphate receptor 3, sequence (Q99500 whole entry): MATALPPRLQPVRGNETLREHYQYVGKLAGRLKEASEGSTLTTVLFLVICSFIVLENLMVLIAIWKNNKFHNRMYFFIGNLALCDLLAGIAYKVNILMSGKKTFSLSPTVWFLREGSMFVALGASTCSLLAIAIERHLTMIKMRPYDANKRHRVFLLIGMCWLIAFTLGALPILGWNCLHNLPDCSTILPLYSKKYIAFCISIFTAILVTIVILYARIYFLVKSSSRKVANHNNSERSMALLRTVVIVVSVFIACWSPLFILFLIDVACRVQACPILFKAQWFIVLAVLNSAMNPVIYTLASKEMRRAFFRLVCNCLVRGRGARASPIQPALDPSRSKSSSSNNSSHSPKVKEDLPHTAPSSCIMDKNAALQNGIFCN

As to `CC(C)Oc1ccc(-c2onc3c2CCc2cc(CN4CC(C(=O)O)C4)ccc2-3)cc1C(F)(F)F`, the Activity amounted to 21% with Rattus norvegicus [1] and 57% in the data set with Rattus norvegicus [7]. In addition, the concentration at 24 h in data set [2] is 5 nM. The Ratio EC50 in data set [3] was 17000. Also, the concentration at 4 h in data set [4] was 28 nM. Further, in data set [5], the Ratio is reported as 6. The values for the EC50 in data set [6] and in data set [8] were 1.5 nM and 26000 nM, respectively.
`O=C(O)C1CN(Cc2ccc3c(c2)CCc2c-3noc2-c2ccc(C3CCCCC3)c(C(F)(F)F)c2)C1`: the Activity is 32% with Rattus norvegicus [1] and 35% in the data set with Rattus norvegicus [7]. The same compound gave a concentration at 24 h in data set [2] of 17 nM. Moreover, the Ratio EC50 in data set [3] came to 2100. Also, the concentration at 4 h in data set [4] stood at 68 nM. In addition, the Ratio in data set [5] stood at 4. In addition, the EC50 in data set [6] amounted to 0.98 nM; in data set [8], 2100 nM.
In the case of `O=C(O)C1CN(Cc2cc3c(cc2F)-c2noc(-c4noc(-c5ccccc5)c4C(F)(F)F)c2CC3)C1`, the results for the Activity in the data set on Rattus norvegicus [1] and with Rattus norvegicus [7] were 79% and 74%, respectively. This compound also had a concentration at 24 h in data set [2] of 46 nM. Besides, the Ratio EC50 in data set [3] worked out at 9400. The concentration at 4 h in data set [4] stood at 320 nM. In data set [5], the Ratio is on record as 7. Further, the EC50 in data set [6] is 1.6 nM; in data set [8], 15000 nM.
Consider `O=C(O)C1CN(Cc2ccc3c(c2)CCc2c-3noc2-c2onc(-c3ccccn3)c2C(F)(F)F)C1`, for which the figures for the Activity with Rattus norvegicus [1] and in the data set with Rattus norvegicus [7] were 69% and 82%, respectively. This compound also yielded a concentration at 24 h in data set [2] of 1 nM. Besides, in data set [3], the Ratio EC50 amounted to 1300. In addition, the concentration at 4 h in data set [4] came out at 120 nM. Also, the Ratio in data set [5] is 120. For the same compound, the results for the EC50 in data set [6] and in data set [8] were 1 nM and 1300 nM, respectively.
Consider `O=C(O)C1CN(Cc2ccc3c(c2)CCc2c-3noc2-c2noc(-c3ccccc3)c2C(F)(F)F)C1`, for which the Activity in the data set with Rattus norvegicus [1] was found to be 87%; in the data set on Rattus norvegicus [7], 83%. In data set [2], this compound yielded a concentration at 24 h of 43 nM. For the same compound, the Ratio EC50 in data set [3] worked out at 4000. In data set [4], the concentration at 4 h came out at 160 nM. Further, the Ratio in data set [5] was determined as 4. Moreover, the values for the concentration giving a half-maximal response (EC50) in data set [6] and in data set [8] were 0.48 nM and 1900 nM, respectively.
For `O=C(O)C1CN(Cc2ccc3c(c2)CCc2c-3noc2-c2snc(-c3ccccc3)c2C(F)(F)F)C1`, the figures for the Activity in the data set on Rattus norvegicus [1] and in the data set on Rattus norvegicus [7] were 69% and 74%, respectively. The compound further had a concentration at 24 h in data set [2] of 32 nM. In addition, the Ratio EC50 in data set [3] came out at 7900. In data set [4], this compound returned a concentration at 4 h of 190 nM. Further, in data set [5], the Ratio came out at 6. In addition, the concentration giving a half-maximal response (EC50) was 0.58 nM in data set [6] and 4600 nM in data set [8].
With `CC(C)Cc1ccc(-c2onc3c2CCc2cc(CN4CC(C(=O)O)C4)ccc2-3)cc1C(F)(F)F`, the values for the Activity in the data set with Rattus norvegicus [1] and with Rattus norvegicus [7] were 76% and 74%, respectively. Moreover, the concentration at 24 h in data set [2] was 50 nM. In addition, in data set [3], the Ratio EC50 was 2200. The concentration at 4 h in data set [4] came to 110 nM. Also, the Ratio in data set [5] came to 2. The EC50 in data set [6] was found to be 1.3 nM; in data set [8] it was 2800 nM.
Consider `Cc1cc2c(cc1CN1CC(C(=O)O)C1)CCc1c-2noc1-c1noc(-c2ccccc2)c1C(F)(F)F`, for which the Activity in the data set on Rattus norvegicus [1] is given as 34%; in the data set on Rattus norvegicus [7] it was 85%. The concentration at 24 h in data set [2] came out at 4 nM. The Ratio EC50 in data set [3] is 1400. Moreover, the concentration at 4 h in data set [4] was found to be 190 nM. The Ratio in data set [5] is 48. Moreover, the EC50 in data set [6] worked out at 0.87 nM; in data set [8], 1200 nM.
Take `O=C(O)C1CN(Cc2ccc3c(c2)CCc2c-3noc2-c2nsc(-c3ccccc3)c2C(F)(F)F)C1`: the Activity is listed as 85% in the data set on Rattus norvegicus [1] and 82% with Rattus norvegicus [7]. In addition, the concentration at 24 h in data set [2] was 26 nM. In addition, the Ratio EC50 in data set [3] came to 4200. The concentration at 4 h in data set [4] amounted to 150 nM. The Ratio in data set [5] stood at 6. The EC50 in data set [6] is 0.33 nM; in data set [8] it was 1400 nM.
